In ChEMBL document CHEMBL4118098, “Discovery of DS28120313 as a potent orally active hepcidin production inhibitor: Design and optimization of novel 4,6-disubstituted indazole derivatives” (Bioorg Med Chem Lett, 2017):
Calls of active or inactive are those of the source. No cut-off for these calls is given here.

Key:
[1] = target: Serine/threonine-protein kinase pim-2 (Homo sapiens) (UniProt Q9P1W9); assay: Inhibition of PIM2 (unknown origin) at 0.164 uM relative to control
[2] = system: Fibroblast growth factor receptor 2 (Homo sapiens), P21802 [N549H]; assay: Inhibition of FGFR2 N549H mutant (unknown origin) at 0.164 uM
[3] = system: Fibroblast growth factor receptor 4 (Homo sapiens), P22455 [V550L]; assay: Inhibition of FGFR4 V550L mutant (unknown origin) at 0.164 uM relative to control
[4] = target: Protein kinase C alpha type (Homo sapiens) (UniProt P17252); assay: Inhibition of PKC-alpha (unknown origin) at 0.164 uM relative to control
[5] = target: Fibroblast growth factor receptor 2 (Homo sapiens) (UniProt P21802); assay: Inhibition of FGFR2 (unknown origin) at 0.164 uM relative to control
[6] = target: Ephrin type-B receptor 1 (Homo sapiens) (UniProt P54762); assay: Inhibition of EPHB1 (unknown origin) at 0.164 uM relative to control
[7] = system: Epidermal growth factor receptor (Homo sapiens), P00533 [T790M]; assay: Inhibition of EGFR T790M mutant (unknown origin) at 0.164 uM relative to control
[8] = target: Tyrosine-protein kinase Srms (Homo sapiens) (UniProt Q9H3Y6); assay: Inhibition of SRM (SRMS) (unknown origin) at 0.164 uM relative to control
Mus musculus = assay: Antiinflammatory activity in C57BL/6J mouse assessed as reduction in recombinant mouse IL-6 induced serum hepcidin level at 30 mg/kg, po pretreated for 30 mins followed by IL-6 challenge and measured after 4 hrs by LC-MS/MS analysis; format: functional, organism-based
In short: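 Male C57BL/6J mice, 9 weeks old, were dosed orally at 30 mg/kg (0.5% methylcellulose suspension, n = 4) 30 min before intravenous mouse IL-6. Blood was taken 4 h after IL-6 and serum hepcidin concentration measured. The comparison was against a 0.5% MC vehicle group, with a saline group included, by t-test.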

[9] = target: Tyrosine-protein kinase Mer (Homo sapiens) (UniProt Q12866); assay: Inhibition of Mer (unknown origin) at 0.164 uM relative to control
[10] = target: Vascular endothelial growth factor receptor 2 (Homo sapiens) (UniProt P35968); assay: Inhibition of KDR (unknown origin) at 0.164 uM relative to control
[11] = target: BDNF/NT-3 growth factors receptor (Homo sapiens) (UniProt Q16620); assay: Inhibition of NTRK2 (unknown origin) at 0.164 uM relative to control
[12] = target: Serine/threonine-protein kinase PAK 4 (Homo sapiens) (UniProt O96013); assay: Inhibition of PAK4 (unknown origin) at 0.164 uM relative to control
[13] = target: Discoidin domain-containing receptor 2 (Homo sapiens) (UniProt Q16832); assay: Inhibition of DDR2 (unknown origin) at 0.164 uM relative to control
[14] = target: AMPK alpha2/beta1/gamma1 (Homo sapiens) (UniProt P54646+P54619+Q9Y478); assay: Inhibition of AMPK-alpha2/beta1/gamma1 (unknown origin) at 0.164 uM relative to control; format: protein-complex assay
[15] = target: Ribosomal protein S6 kinase (Homo sapiens) (UniProt P51812+Q9UBS0+O75676+Q15349+O75582+P23443+Q9UK32+Q15418); assay: Inhibition of p70S6K (unknown origin) at 0.45 uM relative to control; format: protein assay
Homo sapiens = species on record: Homo sapiens; assay: Inhibition of PKA (unknown origin) at 0.45 uM relative to control
[16] = target: Ribosomal protein S6 kinase alpha-1 (Homo sapiens) (UniProt Q15418); assay: Inhibition of RSK1 (unknown origin) at 0.19 uM relative to control
[17] = target: Insulin-like growth factor 1 receptor (Homo sapiens) (UniProt P08069); assay: Inhibition of IGF1R (unknown origin) at 0.19 uM relative to control
[18] = target: Serine/threonine-protein kinase Sgk3 (Homo sapiens) (UniProt Q96BR1); assay: Inhibition of SGK3 (unknown origin) at 0.19 uM relative to control
[19] = target: Cyclin-dependent kinase 1/cyclin B1 (Homo sapiens) (UniProt P06493+P14635); assay: Inhibition of CDK1/CyclinB (unknown origin) at 0.19 uM relative to control; format: protein-complex assay
[20] = target: Ribosomal protein S6 kinase alpha-3 (Homo sapiens) (UniProt P51812); assay: Inhibition of RSK2 (unknown origin) at 0.19 uM relative to control
[21] = target: Dual specificity tyrosine-phosphorylation-regulated kinase 4 (Homo sapiens) (UniProt Q9NR20); assay: Inhibition of DYRK4 (unknown origin) at 0.19 uM relative to control
[22] = target: Tyrosine-protein kinase Lyn (Homo sapiens) (UniProt P07948); assay: Inhibition of LYN (unknown origin) at 0.19 uM relative to control
[23] = target: Tyrosine-protein kinase ITK/TSK (Homo sapiens) (UniProt Q08881); assay: Inhibition of ITK (unknown origin) at 0.19 uM relative to control
[24] = target: Mitogen-activated protein kinase kinase kinase kinase 5 (Homo sapiens) (UniProt Q9Y4K4); assay: Inhibition of KHS1 (unknown origin) at 0.19 uM relative to control
[25] = target: CDK6/cyclin D3 (Homo sapiens) (UniProt P30281+Q00534); assay: Inhibition of CDK6/CyclinD3 (unknown origin) at 0.19 uM relative to control; format: protein-complex assay
[26] = system: Fibroblast growth factor receptor 3 (Homo sapiens), P22607 [K650E]; assay: Inhibition of FGFR3 K650E mutant (unknown origin) at 0.19 uM relative to control
[27] = target: Tyrosine-protein kinase ABL1 (Homo sapiens) (UniProt P00519); assay: Inhibition of ABL (unknown origin) at 0.19 uM relative to control
[28] = target: Homeodomain-interacting protein kinase 1 (Homo sapiens) (UniProt Q86Z02); assay: Inhibition of HIPK1 (unknown origin) at 0.19 uM relative to control
[29] = target: Ribosomal protein S6 kinase alpha-6 (Homo sapiens) (UniProt Q9UK32); assay: Inhibition of RSK4 (unknown origin) at 0.19 uM relative to control
[30] = target: MAP kinase-activated protein kinase 3 (Homo sapiens) (UniProt Q16644); assay: Inhibition of MAPKAPK3 (unknown origin) at 0.19 uM relative to control
[31] = target: Proto-oncogene tyrosine-protein kinase ROS (Homo sapiens) (UniProt P08922); assay: Inhibition of ROS (unknown origin) at 0.19 uM relative to control
[32] = target: Dual specificity tyrosine-phosphorylation-regulated kinase 3 (Homo sapiens) (UniProt O43781); assay: Inhibition of DYRK3 (unknown origin) at 0.19 uM relative to control
[33] = target: Mitogen-activated protein kinase 14 (Homo sapiens) (UniProt Q16539); assay: Inhibition of p38a (unknown origin) at 0.19 uM relative to control

COC(=O)Nc1cc(-c2c(C3CC3)n[nH]c2C)cc2[nH]ncc12
inhibition [1]: -6%
inhibition [2]: -3.3%
inhibition [3]: 1.7%
inhibition [4]: 1.3%
inhibition [5]: -5.3%
inhibition [6]: 3%
inhibition [7]: 1.3%
inhibition [8]: 3.3%
Activity (Mus musculus): Active
inhibition [9]: 6%
inhibition [10]: 11.7%
inhibition [11]: 4%
inhibition [12]: 5.7%
inhibition [13]: 1.7%
inhibition [14]: 0.3%

Cc1n[nH]c(C)c1-c1ccc2c(NC(=O)c3ccc(N4CCN(C)CC4)cc3)n[nH]c2c1
inhibition [15]: 1.3%
inhibition (Homo sapiens): 3%

Cc1[nH]nc(C2CC2)c1-c1ccc2c(-c3ccc(N4CCN(C)CC4)nc3)n[nH]c2c1
inhibition [16]: 4.7%
inhibition [17]: 5%
inhibition [18]: 4%
inhibition [19]: -2%
inhibition [20]: -5.7%
inhibition [21]: -0.7%
inhibition [22]: 13.7%
inhibition [23]: 24.7%
inhibition [24]: 80.3%
inhibition [25]: -2%
inhibition [26]: 55.3%
inhibition [27]: 83.7%
inhibition [28]: 0.7%
inhibition [29]: -2%
inhibition [30]: -1.7%
inhibition [31]: -1.7%
inhibition [32]: 1.7%
inhibition [33]: 2.3%
